In assay [1] the target is T1, Proton-coupled folate transporter (Homo sapiens) (UniProt Q96NT5).
T1 sequence (whole entry): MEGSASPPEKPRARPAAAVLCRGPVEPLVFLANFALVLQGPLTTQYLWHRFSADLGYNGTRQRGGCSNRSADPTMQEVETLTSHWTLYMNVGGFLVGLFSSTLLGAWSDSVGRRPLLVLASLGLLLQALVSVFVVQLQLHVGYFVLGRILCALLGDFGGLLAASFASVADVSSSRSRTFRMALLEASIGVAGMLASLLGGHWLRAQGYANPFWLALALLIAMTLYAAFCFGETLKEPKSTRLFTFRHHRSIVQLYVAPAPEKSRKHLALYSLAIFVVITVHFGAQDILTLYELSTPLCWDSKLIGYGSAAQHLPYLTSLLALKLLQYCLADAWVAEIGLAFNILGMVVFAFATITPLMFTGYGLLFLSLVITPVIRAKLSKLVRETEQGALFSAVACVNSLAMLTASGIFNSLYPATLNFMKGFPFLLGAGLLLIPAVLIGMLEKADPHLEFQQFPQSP
Put plainly: Ratio of Ki for human PCFT at pH 6.8 to Ki for human PCFT at pH 5.5 by [3H]MTX transport assay.

The subject of assay [2] is IGROV-1. Description: Growth inhibition of human IGROV1 cells endogenously expressing RFC/FRalpha/PCFT incubated for 96 hrs by CellTiter-blue cell viability assay. In kind it is functional, cell-based. Particulars: IGROV-1, 96 h.
The subject of assay [3] is KB. Put plainly: Growth inhibition of human KB cells endogenously expressing RFC/FRalpha/PCFT incubated for 96 hrs by CellTiter-blue cell viability assay. In kind it is functional, cell-based. In general terms: Resazurin is reduced to fluorescent resorufin, in cell work by metabolically active cells.
The subject of assay [4] is R2. Put plainly: Growth inhibition of Chinese hamster R2 cells expressing human PCFT incubated for 96 hrs by CellTiter-blue cell viability assay. The format is functional, cell-based, Cricetulus griseus. Particulars: R2, 96 h. An outline of the steps:
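R2/hPCFT4 CHO cells maintained beforehand in folate-free RPMI 1640 with dialyzed FBS, 25 nM LCV and G418. Assay: ~2500–5000 cells/well in folate-free RPMI 1640 (pH 7.2) with 25 nM LCV, 10% dialyzed FBS, antibiotics and L-glutamine, over a range of drug concentrations.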

The test system of assay [5] is KB. Put plainly: Growth inhibition of human KB cells endogenously expressing RFC/FRalpha/PCFT in presence of 10 uM thymidine incubated for 96 hrs by CellTiter-blue cell viability assay. In kind it is functional, cell-based.
For assay [6], the system named is IGROV-1. Description: Growth inhibition of human IGROV1 cells endogenously expressing RFC/FRalpha/PCFT in presence of 60 uM adenosine incubated for 96 hrs by CellTiter-blue cell viability assay. The format is functional, cell-based.
Assay [7] deals with KB. Description: Inhibition of colony formation of human KB cells endogenously expressing RFC/FRalpha/PCFT incubated for 14 days by methylene blue staining based clonogenicty assay. The settings on record: 336 h. The format is functional, cell-based.
In assay [8] the test system is R2. Description: Growth inhibition of Chinese hamster R2 cells deficient in reduced folate carrier and human folate receptor alpha incubated for 96 hrs by CellTiter-blue cell viability assay. The settings on record: R2, 96 h. The format is cell-based, Cricetulus griseus.
A short description of assay [9]: Growth inhibition of Chinese hamster RT16 cells expressing human folate receptor alpha incubated for 96 hrs in presence of folic acid by CellTiter-blue cell viability assay. In kind it is functional, cell-based. The settings on record: Cricetulus griseus, RT16, 96 h.
The test system of assay [10] is KB. Description: Growth inhibition of human KB cells endogenously expressing RFC/FRalpha/PCFT in presence of 60 uM adenosine incubated for 96 hrs by CellTiter-blue cell viability assay. In kind it is functional, cell-based.
Assay [11] can be described thus: Growth inhibition of Chinese hamster PC43-10 cells expressing reduced folate carrier incubated for 96 hrs by CellTiter-blue cell viability assay. In kind it is functional, cell-based. The settings on record: Cricetulus griseus, PC43-10, 96 h.
Assay [12] deals with T2, Proton-coupled folate transporter (Homo sapiens, UniProt Q96NT5).
T2 sequence (Q96NT5 whole entry): T1 sequence (whole entry)
Put plainly: Inhibition of [3H]MTX transport at human PCFT expressed in Chinese hamster R2 cells at pH 6.8 by Dixon plot. The format is cell-based. An outline of the steps: (§1)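 R2/hPCFT4 CHO cells grown in spinner flasks, resuspended in HBS at pH 6.8 or MES-buffered saline at pH 5.5. Uptake quenched with ice-cold DPBS and normalized to protein. Mean ± SE, n=4–8.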

The subject of assay [13] is KB. Description: Growth inhibition of human KB cells endogenously expressing RFC/FRalpha/PCFT in presence of 320 uM 5-amino-4-imidazolecarboxamide incubated for 96 hrs by CellTiter-blue cell viability assay. The format is functional, cell-based.
In assay [14] the test system is IGROV-1. Description: Growth inhibition of human IGROV1 cells endogenously expressing RFC/FRalpha/PCFT in presence of 320 uM 5-amino-4-imidazolecarboxamide incubated for 96 hrs by CellTiter-blue cell viability assay. In kind it is functional, cell-based.
For assay [15], the target named is T3, Trifunctional purine biosynthetic protein adenosine-3 (Homo sapiens, UniProt P22102).
T3 sequence (P22102 whole entry): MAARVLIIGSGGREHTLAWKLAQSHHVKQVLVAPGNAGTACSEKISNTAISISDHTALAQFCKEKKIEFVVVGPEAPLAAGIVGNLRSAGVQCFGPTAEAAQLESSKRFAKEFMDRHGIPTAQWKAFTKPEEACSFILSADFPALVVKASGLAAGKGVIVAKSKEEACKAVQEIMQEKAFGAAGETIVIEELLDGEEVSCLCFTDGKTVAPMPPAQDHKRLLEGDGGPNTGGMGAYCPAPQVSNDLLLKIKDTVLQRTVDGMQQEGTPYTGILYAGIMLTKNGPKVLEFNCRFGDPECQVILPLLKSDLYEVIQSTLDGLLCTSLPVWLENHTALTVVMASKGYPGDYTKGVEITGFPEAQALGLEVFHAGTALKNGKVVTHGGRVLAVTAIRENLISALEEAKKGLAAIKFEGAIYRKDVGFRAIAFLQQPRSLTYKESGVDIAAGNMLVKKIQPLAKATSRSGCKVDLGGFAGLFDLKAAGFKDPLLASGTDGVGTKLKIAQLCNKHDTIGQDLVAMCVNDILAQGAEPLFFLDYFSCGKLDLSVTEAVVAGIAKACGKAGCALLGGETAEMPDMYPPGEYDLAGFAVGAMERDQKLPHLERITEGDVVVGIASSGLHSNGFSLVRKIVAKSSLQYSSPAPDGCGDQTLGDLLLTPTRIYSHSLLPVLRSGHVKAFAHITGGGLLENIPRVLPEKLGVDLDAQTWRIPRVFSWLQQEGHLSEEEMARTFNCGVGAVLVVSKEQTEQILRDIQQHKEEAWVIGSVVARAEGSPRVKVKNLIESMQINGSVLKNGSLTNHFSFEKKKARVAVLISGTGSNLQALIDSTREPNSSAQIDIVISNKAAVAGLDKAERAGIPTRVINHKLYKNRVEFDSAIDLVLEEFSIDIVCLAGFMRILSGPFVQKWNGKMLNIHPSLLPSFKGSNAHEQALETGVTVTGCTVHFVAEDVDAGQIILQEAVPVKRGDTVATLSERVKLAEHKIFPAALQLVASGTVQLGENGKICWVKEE
Put plainly: Inhibition of GARFTase in human IGROV1 cells assessed as reduction in [14C]glycine incorporation into [14C]formyl GAR incubated for 15 hrs in complete folate free RPMI medium in presence of 2 nM leucovorin. In kind it is cell-based, IGROV-1.

Assay [16] has as its system IGROV-1. Put plainly: Growth inhibition of human IGROV1 cells endogenously expressing RFC/FRalpha/PCFT in presence of folic acid incubated for 96 hrs by CellTiter-blue cell viability assay. In kind it is functional, cell-based. Particulars: IGROV-1, 96 h.
Assay [17] can be described thus: Growth inhibition of Chinese hamster RT16 cells expressing human folate receptor alpha incubated for 96 hrs by CellTiter-blue cell viability assay. The format is functional, cell-based. Particulars: Cricetulus griseus, RT16, 96 h.
Assay [18] concerns IGROV-1. Put plainly: Growth inhibition of human IGROV1 cells endogenously expressing RFC/FRalpha/PCFT in presence of 10 uM thymidine incubated for 96 hrs by CellTiter-blue cell viability assay. In kind it is functional, cell-based.
Assay [19] concerns the target T2, Proton-coupled folate transporter. Description: Inhibition of [3H]MTX transport at human PCFT expressed in Chinese hamster R2 cells at pH 5.5 by Dixon plot. In kind it is cell-based. The procedure, abridged:
as §1

Assay [20] concerns KB. Put plainly: Growth inhibition of human KB cells endogenously expressing RFC/FRalpha/PCFT in presence of folic acid incubated for 96 hrs by CellTiter-blue cell viability assay. In kind it is functional, cell-based.
The test system of assay [21] is R2. Description: Growth inhibition of Chinese hamster R2 cells expressing empty vector control incubated for 96 hrs by CellTiter-blue cell viability assay. The settings on record: Cricetulus griseus, R2, 96 h.
For assay [22], the system named is KB. Put plainly: Growth inhibition of human KB cells endogenously expressing RFC/FRalpha/PCFT in presence of 50 nM leucovorin incubated for 96 hrs by CellTiter-blue cell viability assay. In kind it is functional, cell-based. An outline of the steps: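 KB cells in complete folate-free RPMI 1640 with 10% dialyzed FBS and LCV at 50 nM (versus the standard 2 nM), exposed to a range of antifolate concentrations for up to 96 h. Cell density read by CellTiter-blue fluorescence and normalized to drug-free cells. Representative data from experiments run in duplicate.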

Assay [23] has as its target Folate receptor alpha (Homo sapiens) (UniProt P15328). The format is cell-based. Particulars: CHO.

Results on two compounds are retold here after ChEMBL document CHEMBL2157949 (J Med Chem, 2012).

The IC50 is the midpoint of a concentration-inhibition curve. As usually defined, the Ki is a measure of affinity in units of concentration, obtained from inhibition or displacement. A higher Ki goes with lower affinity.

SMILES strings stand for the structures. Calls of active or inactive are those of the source. The calls are words filed in the database; no cut-off is given here.

Folate receptor alpha (Homo sapiens), sequence (P15328 25-234 limits assumed): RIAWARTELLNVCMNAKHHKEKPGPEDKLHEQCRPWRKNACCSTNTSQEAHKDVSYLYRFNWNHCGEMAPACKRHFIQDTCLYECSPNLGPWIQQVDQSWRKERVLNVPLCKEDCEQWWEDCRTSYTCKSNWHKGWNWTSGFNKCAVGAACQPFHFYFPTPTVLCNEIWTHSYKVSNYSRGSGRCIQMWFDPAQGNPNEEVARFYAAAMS

For `Nc1nc2[nH]c(CCCCc3cc(C(=O)N[C@@H](CCC(=O)O)C(=O)O)cs3)cc2c(=O)[nH]1`, the Ratio Ki in assay [1] amounted to 70. The 50% inhibitory concentration (IC50) in the assay with IGROV-1 [2] is 1.4 nM; in the assay with KB [3] it was 0.27 nM; with R2 [4] it was 63.8 nM; in the assay on KB [7] it was 0.16 nM; with R2 [8], greater than 1000 nM; in [9], greater than 1000 nM. The concentration for half-maximal inhibition (IC50) in assay [11] is greater than 1000 nM; in assay [15], 2.03 nM; in the assay on IGROV-1 [16], greater than 1000 nM; in [17], 2.6 nM; with KB [20], greater than 1000 nM; in the assay on R2 [21], greater than 1000 nM. Further, the IC50 in the assay on KB [22] was greater than 20 nM. In addition, the “growth inhibition (GI)” value in the assay with KB [5] and in the assay on IGROV-1 [18] was “Active” each time. In addition, the “growth inhibition (GI)” value with IGROV-1 [6], in the assay on KB [10], in the assay with KB [13] and in the assay with IGROV-1 [14] was “inactive” each time. The Ki in [12] was 30700 nM; in assay [19] it was 420 nM. This compound also showed a relative binding affinity (RBA) in [23] greater than 1.
As to `Nc1nc2[nH]c(CCCCc3csc(C(=O)N[C@@H](CCC(=O)O)C(=O)O)c3)cc2c(=O)[nH]1`, the IC50 in the assay on IGROV-1 [2] is 0.48 nM; in the assay with KB [3] it was 0.17 nM; in the assay with R2 [4], 41.5 nM; with KB [7] it was 0.39 nM; in the assay on R2 [8], greater than 1000 nM; in assay [9] it was greater than 1000 nM. Further, the half-maximal inhibitory concentration (IC50) in assay [11] was greater than 1000 nM; with IGROV-1 [16], greater than 1000 nM; in [17], 2.54 nM; in the assay on KB [20], greater than 1000 nM; in the assay on R2 [21], greater than 1000 nM; in the assay with KB [22], 3.4 nM. Moreover, the “growth inhibition (GI)” value in the assay with KB [5] and in the assay with IGROV-1 [18] was “Active” in each case. Also, the “growth inhibition (GI)” value in the assay on IGROV-1 [6], with KB [10], in the assay with KB [13] and in the assay with IGROV-1 [14] was “inactive” each time. For the same compound, the inhibition constant Ki was found to be 28100 nM in [12] and 390 nM in assay [19]. This compound registered a relative binding affinity (RBA) in [23] greater than 1.
